Assay results from different studies.
Each line is one published result; the experiments were not run side by side.
MMP9 Q279R: Matrix metalloproteinase-9 (MMP9, Homo sapiens, UniProt P14780, Q279R)
EDNRB: Endothelin receptor type B (EDNRB, Homo sapiens, UniProt P24530)
MAOB: Amine oxidase [flavin-containing] B (MAOB, Homo sapiens, UniProt P27338)

SMILES | target | observed | action | technique | concentration | inhibition
COc1ccc(S(=O)(=O)N(CC(=O)NO)CC(C)C)cc1 | MMP9 Q279R | enzyme activity | inhibitor | – | 0.1 µM | 96%
COCc1c(-c2cc3cc(C)cc(OC)c3s2)c2c(N)ncnn2c1CN1CCNC(=O)C1 | EDNRB | ligand displacement | – | radioligand | 10 µM | -1%
N=C(N)c1ccc2cc(OC(=O)c3ccc(N=C(N)N)cc3)ccc2c1 | MMP9 Q279R | enzyme activity | inhibitor | – | 10 µM | 11%
CN(CCN1CCC(OC(=O)Nc2ccccc2-c2ccccc2)CC1)C(=O)c1ccc(CN2CCC(C(N)=O)CC2)cc1 | MAOB | enzyme activity | inhibitor | – | 1 µM | -2%
Cc1ncc(C)n2nc(/C=C/c3nc(N4CCCC4)cc(N4CCOCC4)n3)nc12 | Matrix metalloproteinase-9 (MMP9, Homo sapiens, UniProt P14780) | enzyme activity | inhibitor | – | 10 µM | 12%
C[C@H](C(=O)N[C@H]1COc2ccccc2[C@@H]1S(C)(=O)=O)c1ccc(F)cc1 | MAOB | enzyme activity | inhibitor | – | 10 µM | 11%
CN(C)C(=O)COC(=O)Cc1ccc(OC(=O)c2ccc(NC(=N)N)cc2)cc1 | TNFAIP3 (Homo sapiens, UniProt P21580) | enzyme activity | inhibitor | – | 10 µM | 4%
COc1cc(Nc2ncc(F)c(Nc3ccc4c(n3)NC(=O)C(C)(C)O4)n2)cc(OC)c1OC | NUAK family SNF1-like kinase 2 (NUAK2, Homo sapiens, UniProt Q9H093) | binding | – | competition with immobilised ligand | 10 µM | 97%
CC(C)N1CCC[C@H]1CNC(=O)c1cn(C2CCCC2)c(=O)c2c1c1ccccc1n2C | EDNRB | ligand displacement | – | radioligand | 10 µM | 3%
CN1CCN(CCOc2ccc3occc(=O)c3c2)CC1 | MAOB | enzyme activity | inhibitor | fluorescence | 10 µM | 12%
CC(C)C[C@H](NC(=O)[C@H]1O[C@@H]1C(=O)O)C(=O)NCCCCN=C(N)N | Cathepsin L2 (CTSV, Homo sapiens, UniProt O60911) | enzyme activity | inhibitor | – | 0.5 µM | 94%
CN1CCN(CCCCOc2ccc3occc(=O)c3c2)CC1 | MAOB | enzyme activity | inhibitor | fluorescence | 10 µM | 20%
O=C(Nc1cccnn1)N1CCN([C@@H]2CCOc3cc(C(F)(F)F)ccc32)CC1 | EDNRB | cell-free assay | – | – | 20 µM | -5%
